From ChEMBL document CHEMBL1144024, “Low molecular weight lignin suppresses activation of NF-kappaB and HIV-1 promoter” (Bioorg Med Chem, 2008)
Converted amounts (≈) assume the structure as drawn.

Tests used:
[1] = tested on: Human immunodeficiency virus 1; test: Inhibition of HIV1 5'-long terminal repeat promoter expression in human 293T cells by luciferase assay; type: functional; conditions: Human immunodeficiency virus 1, HEK-293T
In short: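 293-T cells co-transfected in 10-cm dishes with 5 lg CD-12-luc LTR reporter plus 0.008 lg pCMV-β-galactosidase. Replated after 2 h and cultured 4 h, then exposed to test agent or vehicle for 20 h (lignins) or 21 h (model compounds). Luciferase chemiluminescence normalized to β-galactosidase. IC50 reported; lignin data are means of three independent experiments.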

[2] = Inhibition of TNF-induced NF-kappaB activation in human […] cells by luciferase assay; type: cell-based
In short: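 293-T cells co-transfected with 5 lg NF-κB luciferase reporter plus 0.008 lg pCMV-β-galactosidase, then replated after 2 h. Cultured 19 h (lignins) or 20 h (model compounds) before 1 h pretreatment with test agent. Stimulated with 3 ng/ml TNFα for 5 h. Luciferase chemiluminescence normalized to β-galactosidase activity; IC50 reported.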

Row | SMILES | IC50 [1] | IC50 [2]
1 | CCCc1cc(OC)c(O)c(-c2cc(CCC)cc(OC)c2O)c1 | > 150 µg/mL | > 150 µg/mL
2 | COc1cc([C@@H](O)[C@@H](CO)c2ccc(O)c(OC)c2)ccc1O | > 150 µg/mL | > 150 µg/mL
3 | COc1cc([C@@H]2OC[C@@H]3[C@H]2CO[C@H]3c2ccc(O)c(OC)c2)ccc1O (single isomer, unassigned) [(+)-PINORESINOL] | > 150 µg/mL | 49 µg/mL (≈ 137 µM)

Results, then the compound that gave them:

Row | IC50 [1] | IC50 [2] | SMILES
4 | > 150 µg/mL | 126 µg/mL (≈ 393 µM) | COc1cc([C@@H](O)[C@@H](CO)Oc2ccccc2OC)ccc1O
5 | 34 µg/mL (≈ 94.9 µM) | 19 µg/mL (≈ 53 µM) | COc1cc([C@H]2Oc3c(OC)cc(/C=C/CO)cc3[C@@H]2CO)ccc1O
6 | 107 µg/mL (≈ 336 µM) | 43 µg/mL (≈ 135 µM) | COc1cc(C(=O)[C@@H](CO)Oc2ccccc2OC)ccc1O
